Assay outcomes as filed in PubChem.
Beta2AR agonist = agonists of human beta-2 adrenergic receptor inducing internalization | P07550 | Am2.2-beta2AR cells, FAP receptor internalization, flow cytometry | response, % (test concentration not listed) | 0.43% of 340,000 active;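 active = response above a set limit, near 3 SD of response in nonfluorescent compounds, cut at about 42% in these data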
Target sequence (P07550 whole entry, looked up): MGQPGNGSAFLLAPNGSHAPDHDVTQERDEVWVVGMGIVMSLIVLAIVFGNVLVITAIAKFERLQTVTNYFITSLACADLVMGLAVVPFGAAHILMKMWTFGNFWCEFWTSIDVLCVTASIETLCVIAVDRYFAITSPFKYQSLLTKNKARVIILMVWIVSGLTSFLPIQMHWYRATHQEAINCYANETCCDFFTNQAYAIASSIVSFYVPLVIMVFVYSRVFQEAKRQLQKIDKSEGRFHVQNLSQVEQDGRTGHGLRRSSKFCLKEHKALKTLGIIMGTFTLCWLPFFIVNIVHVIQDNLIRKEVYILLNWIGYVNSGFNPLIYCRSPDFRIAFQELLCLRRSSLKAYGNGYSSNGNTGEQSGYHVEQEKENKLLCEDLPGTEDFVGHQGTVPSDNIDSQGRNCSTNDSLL
MEKK2wt PB1 HTS = raises or lowers MEK5 binding to wildtype human MEKK2 PB1 domain; Q9Y2U5; bead flow cytometry, Alexa488-MEK5 binding to MEKK2 WT; actives lie on both sides; binding response (% of control), % at 10 µM; 1.1% of 290,000 active; AID 1531; in the data active = binding response below about 67% or above about 130%; inconclusive = no clear call, values can overlap the other calls; inactive = in between
MEKK2 mut-MEK5 = signal of MEK5 binding to mutant human MEKK2 PB1 domain; bead flow cytometry, Alexa488-MEK5 binding to MEKK2 mutant; percent response, % at 10 µM; 0.35% of 290,000 active; AID 1530; in the data active = percent response above about 24%, passing the limit was not always enough
MEKK3 PB1 HTS = MEKK3-MEK5 PB1 interaction, increase or decrease; bead-based flow cytometry, Alexa488-MEK5 binding to MEKK3; actives lie on both sides; 0 = blocked by unlabeled MEK5, 100 = vehicle; binding response (% of control), % at 10 µM; 1.4% of 290,000 active; AID 1529;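 active = binding response more than 3 SD above or below the average of its plate-row segment, actives on both sides; inconclusive = wells at one plate position flagged as instrument error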;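 also: Alexa488 bead fluorescence after subtracting the streptavidin-only scavenger bead signal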
ATG4B inh = ATG4B (human) cysteine protease inhibition | Q9Y4P1 | ATG4B cleavage of LC3-PLA2, NBD-HPC fluorescence, 1 h | inhibition, % at 8.33 µM | 0.51% of 340,000 active | AID 504462; in the data active = inhibition above about 40%
Dynein transport = blocks dynein driven cargo transport along microtubules; 3617.4 mouse cells, GR-EGFP nuclear translocation imaging; test concentration mostly 20 µM; stimulated with dexamethasone, 1 µM; stronger effect = lower value; AID 1381; z-score, hits read low; 0.47% of 220,000 active;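 active = plate z-score of nuclear minus cytoplasmic receptor signal below a set negative limit, without overly bright fluorescence or cell loss, cut at about -3.5 in these data, passing the limit was not always enough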;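 also: z-score of nuclear minus cytoplasmic ring GR-EGFP intensity difference per well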
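Buffer or medium: tetracycline-free induction medium containing charcoal-stripped FBS / Reagent: dexamethasone agonist, 1.0 µM final, for 30 min / Technique: automated 10x imaging of fixed Hoechst-stained cells / Times: induction 48 h, compound 1 h, agonist 30 min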
Dynein inh conf = dynein cargo transport inhibition, confirmation; shares compounds with Dynein transport; 3617.4 GR-EGFP nuclear translocation imaging, dexamethasone-induced; calls only at 20 µM; 69% of 1,000 active; AID 463116;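 active = inhibition of receptor movement into the nucleus at or above a set limit in both runs, with normal cell brightness and cell count; inconclusive = limit reached in only one run, brightness and count normal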;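 also: dexamethasone at 1 µM final in well for 30 min; nuclear minus cytoplasmic GR-EGFP mean intensity difference in channel 2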
Starred values were filed as active, the others as inactive; i = inactive; ? = inconclusive; / = no result shown; + = active, no number. Compounds with a hit are over-represented: about 2.9% of the library has one in this group of screens.

SMILES	Beta2AR agonist	MEKK2wt PB1 HTS	MEKK2 mut-MEK5	MEKK3 PB1 HTS	ATG4B inh	Dynein transport	Dynein inh conf
Cn1ncc(SCc2ccccc2)c(Cl)c1=O	-5	101	-1	108	-7	-1.8	/
O=C(Nc1ccc(Nc2ccncc2)cc1)c1ccc([N+](=O)[O-])cc1	2	103	12	98	-2	0.16	/
CCC1Oc2ccc(C)cc2N(CC(=O)N(Cc2cccnc2)Cc2ccc(C)o2)C1=O (stereo unspecified)	5	97	-4	96	10	-3.7*	?
CCOC(=O)C1CCCN(C(=O)C(CCSC)NC(=O)COc2ccccc2)C1 (stereo unspecified)	2	/	/	/	-8	/	/
Cc1ccc(SC[C@H](CC(C)C)N2CCN(CCc3ccccc3)CCC2=O)cc1	-5	103	8	108	4	1.2	/
CCCN(CC(=O)Nc1ccccc1C)C(=O)Cc1cccs1	-4	/	/	/	8	/	/
COc1cccc(NC(=O)CN(C)C(=O)c2cc(S(=O)(=O)Nc3ccccc3OC)ccc2C)c1	-4	/	/	/	-7	/	/
O=C(CCl)Nc1ccc(N=Nc2ccccc2)cc1	13	102	-1	102	-15	-0.82	/
O=C(CCl)Nc1cccc(Oc2ccccc2)c1	1	103	-1	99	-4	-4.3*	+
N#CC12COC3(CCCCC3C1(C#N)C#N)OC2=N (stereo unspecified)	1	103	4	101	-8	-5*	+
O=C(CCl)Nc1ccc(-c2ccccc2)cc1	0	99	-2	99	4	-5.4*	+
Cc1cccc(N(C(=O)Cn2nnc3ccccc32)C(C(=O)NC(C)(C)C)c2ccsc2)c1C (stereo unspecified)	7	95	-5	98	-10	0.41	/
Cc1ccc(S(=O)(=O)N2CCN(c3ncnc4sccc34)CC2)cc1	-17	103	5	99	-11	/	/
CCc1ccc(Nc2cc(C)nc3ncnn23)cc1	8	105	2	107	0	/	/
CN1CCN(c2nc(-c3cc4ccccc4o3)cs2)CC1	0	101	-1	99	-4	-0.4	/
CCCS(=O)(=O)c1nnnn1-c1cccc(OC)c1	23	95	2	90	-5	-5.5*	+
CN(C)N=C1c2cc(S(=O)(=O)N(C)C)ccc2-c2ccc(S(=O)(=O)N(C)C)cc21	0	99	-1	103	-4	/	/
COc1ccc(Oc2nc(C)nc3c2oc2ccccc23)cc1	-13	109	3	116	-14	0.21	/
O=c1c(Cl)c(Cl)cnn1Cc1nnc(-c2ccccc2Br)o1	11	99	7	104	6	-5.6*	+
CCCNC(=O)Cn1sc2nc(C)cc(C)c2c1=O	0	90	-4	91	-4	-4.8*	i
Cc1ccc(NC(=O)CN(C)C(=O)Cn2ncc(Cl)c(Cl)c2=O)cc1	8	107	1	112	-9	-6.3*	+
Cc1nn(Cc2ccccc2Cl)c2sc(C(=O)NC(C)(C)C)cc12	-4	97	5	101	16	0.14	/
Cc1ccc2nc(N(CCCN(C)C)C(=O)CS(=O)(=O)c3ccccc3)sc2c1	4	/	/	/	-14	/	/
N#CC(C#N)=C1C=C2C=C(N3CCCCC3)CCC2CC1 (stereo unspecified)	/	86	-6	100	-274	-7.3*	+
CCc1ccc(/C=C/C(=O)c2c(C)cc(C)[nH]c2=O)cc1	10	104	3	102	-14	-4*	+
SMILES	Beta2AR agonist	MEKK2wt PB1 HTS	MEKK2 mut-MEK5	MEKK3 PB1 HTS	ATG4B inh	Dynein transport	Dynein inh conf
CC1CCCC(NC(=O)COC(=O)CCC2CCCC2)C1C (stereo unspecified)	2	100	4	100	-10	0.7	/
Cc1ccccc1CS(=O)(=O)c1nnc([C@H](CC(C)C)NC(=O)OC(C)(C)C)o1	64*	101	6	106	1	-3.7*	+
CC(=O)Cn1ncc(Br)c(Br)c1=O	11	103	1	99	0	-4.6*	+
O=c1c(Cl)c(Cl)cnn1Cc1ccc(F)cc1	24	94	-9	98	-1	-4.9*	+
Cc1ccc(S(=O)(=O)Oc2ccccc2[N+](=O)[O-])cc1	-8	/	/	/	12	/	/
Cc1cc(C2=CC(C)(c3cc(C)oc3C)Nc3nc(C(F)(F)F)nn32)c(C)o1 (stereo unspecified)	/	93	-4	91	/	-6.1*	+
O=C1COc2ccc(C(=O)CCl)cc2N1	10	90	-13	92	-3	-4*	+
Clc1ccc(OCc2nnnn2-c2ccccc2)cc1	-4	86	3	87	-5	-0.75	/
COc1cccc(F)c1C(C[N+](=O)[O-])c1c(N)n(C)c(=O)n(C)c1=O (stereo unspecified)	9	110	7	109	-4	-3.6*	+
O=C(/C=C/c1ccccc1)/C=C/c1ccccc1	16	76	-2	95	5	-7*	+
CC(C)(C)C(=O)/C(=C/c1ccncc1)n1cncn1	5	98	-1	98	-5	-5.1*	+
CCCCn1nnnc1SCC(=O)N1CCCC1	-5	96	-1	99	-9	-0.73	/
O=C(CS(=O)(=O)c1ccccc1)Nc1nnc(Cc2ccccc2)s1	-3	97	-3	98	-2	/	/
CCOC(=O)C1CCN(S(=O)(=O)c2ccc3[nH]c(=O)ccc3c2)CC1	-4	99	1	101	-7	/	/
COc1cc(C2Oc3ccccc3C=C2[N+](=O)[O-])cc(OC)c1OC (stereo unspecified)	31	94	-5	100	-2	-5.6*	+
Cc1cccc(-n2nnc3c(=O)n(Cc4ccccn4)cnc32)c1	6	101	0	104	0	0.29	/
CCN(CC)c1ccc(/C=C2\CCC(/C=N/NC(=O)c3ccc(=O)n(C)c3)=C2N2CCOCC2)cc1	-118	87	0	112	-13	-4.9	+
